Measured values taken from ChEMBL document CHEMBL3580591, “Effect of Apigenin on Leishmania amazonensis Is Associated with Reactive Oxygen Species Production Followed by Mitochondrial Dysfunction” (J Nat Prod, 2015).
Active and inactive are the calls of the source. The calls are words filed in the database; no cut-off is given here.

Tests used:
Leishmania braziliensis = assay: Induction of intracellular ROS generation in Leishmania braziliensis promastigotes at 500 uM incubated for 72 hrs by H2DCFDA dye based assay
Leishmania amazonensis [1] = assay: Induction of membrane potential depolarization in Leishmania amazonensis MHOM/BR/75/LTB0016 promastigotes assessed as reduction in mitochondrial membrane potential at 20 uM incubated for 24 hrs by JC1 dye based fluorescence assay; conditions: MHOM/BR/75/LTB0016, 24 h, read-out: INH
Leishmania amazonensis [2] = assay: Induction of intracellular ROS generation in Leishmania amazonensis MHOM/BR/75/LTB0016 promastigotes at 96 uM incubated for 48 hrs by H2DCFDA dye based assay; type: functional
Leishmania amazonensis [3] = assay: Antiparasitic activity against Leishmania amazonensis MHOM/BR/75/LTB0016 promastigotes assessed as inhibition of cellular proliferation incubated for 24 hrs by Neubauer chamber based assay; type: functional, organism-based
Method in brief: (§1)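 Strain MHOM/BR/75/LTB0016 promastigotes were grown at 26 °C in Schneider medium (pH 7.2) with 10% heat-inactivated FCS, penicillin and streptomycin. They were seeded at 1.0 × 10^6 cells/mL with compound (3−96 μM) or DMSO vehicle (0.2% final) for 24 h at 26 °C. Density was counted in a Neubauer chamber. IC50 came from logarithmic regression. Mean ± SE of three experiments.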

Leishmania amazonensis [4] = assay: Antiparasitic activity against Leishmania amazonensis MHOM/BR/75/LTB0016 promastigotes assessed as inhibition of cellular proliferation at 96 uM incubated for 24 hrs by Neubauer chamber based assay; type: functional; conditions: MHOM/BR/75/LTB0016, 24 h
Method in brief: as §1

Leishmania amazonensis [5] = assay: Antiparasitic activity against Leishmania amazonensis MHOM/BR/75/LTB0016 promastigotes assessed as inhibition of cellular proliferation incubated for 24 hrs by CFSE staining based flow cytometry; type: functional, organism-based
Method in brief: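 Promastigotes (2.5 × 10^7 cells/mL) were washed in PBS and stained with 10 μM CFSE in PBS/0.1% albumin for 15 min at 26 °C. Staining was stopped with ice-cold medium. Cells were resuspended at 1.0 × 10^6 cells/mL with compound (3−96 μM) or 0.2% DMSO for 24 h at 26 °C. Fluorescence was read by flow cytometry. Histograms are representative of three experiments.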

Leishmania amazonensis [6] = assay: Antiparasitic activity against Leishmania amazonensis MHOM/BR/75/LTB0016 promastigotes assessed as inhibition of cellular proliferation incubated for 48 hrs by CFSE staining based flow cytometry; type: functional, organism-based; conditions: MHOM/BR/75/LTB0016, 48 h
Leishmania amazonensis [7] = assay: Induction of intracellular ROS generation in Leishmania amazonensis MHOM/BR/75/LTB0016 promastigotes incubated for 24 hrs by H2DCFDA dye based assay; type: functional, organism-based
Method in brief: (§2)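 Promastigotes (5 × 10^6 cells/mL) were cultured 24 h at 26 °C with compound (3−96 μM) or vehicle, then resuspended in HBSS at 1 × 10^7 cells/mL. They were loaded with 20 μM H2DCFDA for 20 min at 26 °C and read by flow cytometry. Results are fold increase over control, mean ± SE of three experiments.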

Leishmania amazonensis [8] = assay: Induction of intracellular ROS generation in Leishmania amazonensis MHOM/BR/75/LTB0016 promastigotes at 96 uM incubated for 24 hrs by H2DCFDA dye based assay; type: functional
Method in brief: as §2

Leishmania amazonensis [9] = assay: Antiparasitic activity against Leishmania amazonensis MHOM/BR/75/LTB0016 promastigotes assessed as inhibition of cellular proliferation at 96 uM incubated for 24 hrs in presence of 300 uM NAC by Neubauer chamber based assay; type: functional, organism-based
Method in brief: (§3)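 Promastigotes were preincubated with GSH, GSSG or NAC (300 μM final, in PBS) and then grown 24 h at 26 °C in Schneider medium with 96 μM compound (in DMSO) or vehicle (0.2% DMSO). Proliferation was counted in a Neubauer chamber. Mean ± SE of three experiments.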

Leishmania amazonensis [10] = assay: Antiparasitic activity against Leishmania amazonensis MHOM/BR/75/LTB0016 promastigotes assessed as inhibition of cellular proliferation at 96 uM incubated for 24 hrs in presence of 300 uM GSH by Neubauer chamber based assay; type: functional, organism-based
Method in brief: as §3

Leishmania amazonensis [11] = assay: Induction of intracellular ROS generation in Leishmania amazonensis MHOM/BR/75/LTB0016 promastigotes at 96 uM incubated for 24 hrs in presence of NAC by H2DCFDA dye based assay; type: functional, organism-based
Method in brief: (§4)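 Cultures held GSH, GSSG or NAC (300 μM final, in PBS) together with 96 μM compound or 0.2% DMSO for 24 h at 26 °C in Schneider medium. Cells were then stained with H2DCFDA (20 μM, 20 min, 26 °C, in HBSS) and read by flow cytometry. Results are fold ROS increase versus control, mean ± SE of three experiments.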

Leishmania amazonensis [12] = assay: Induction of intracellular ROS generation in Leishmania amazonensis MHOM/BR/75/LTB0016 promastigotes at 96 uM incubated for 24 hrs in presence of GSH by H2DCFDA dye based assay; type: functional, organism-based
Method in brief: as §4

Leishmania amazonensis [13] = assay: Antiparasitic activity against Leishmania amazonensis MHOM/BR/75/LTB0016 promastigotes assessed as inhibition of cellular proliferation at 96 uM incubated for 24 hrs in presence of 300 uM GSSG by Neubauer chamber based assay; type: functional, organism-based
Method in brief: as §3

Leishmania amazonensis [14] = assay: Induction of intracellular ROS generation in Leishmania amazonensis MHOM/BR/75/LTB0016 promastigotes at 96 uM incubated for 24 hrs in presence of GSSG by H2DCFDA dye based assay; type: functional, organism-based
Method in brief: as §4

Leishmania amazonensis [15] = assay: Induction of ultrastructural alterations in Leishmania amazonensis MHOM/BR/75/LTB0016 promastigotes assessed as extensive swelling of parasite mitochondria at 12 to 96 uM incubated for 24 hrs by transmission electron microscopy; type: functional, organism-based
Method in brief: (§5)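 Promastigotes (5 × 10^6 cells/mL) were treated for 24 h at 26 °C in Schneider medium with compound at 12, 24 or 96 μM. They were fixed in 2.5% glutaraldehyde in 0.1 M cacodylate (pH 7.2) for 40 min and postfixed in 1% OsO4, 0.8% potassium ferricyanide and 2.5 mM CaCl2 for 20 min. Cells were acetone-dehydrated and resin-embedded. Ultrathin sections were stained with uranyl acetate and lead citrate and examined by transmission electron microscopy.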

Leishmania amazonensis [16] = assay: Induction of ultrastructural alterations in Leishmania amazonensis MHOM/BR/75/LTB0016 promastigotes assessed as inner mitochondrial membrane damage with washed-out matrix appearance and decreased matrix electron density at 12 to 96 uM incubated for 24 hrs by transmission electron microscopy; type: functional, organism-based
Method in brief: as §5

Leishmania amazonensis [17] = assay: Induction of ultrastructural alterations in Leishmania amazonensis MHOM/BR/75/LTB0016 promastigotes assessed as concentric membrane structures formation inside organelle at 12 to 96 uM incubated for 24 hrs by transmission electron microscopy; type: functional, organism-based
Method in brief: as §5

Leishmania amazonensis [18] = assay: Induction of ultrastructural alterations in Leishmania amazonensis MHOM/BR/75/LTB0016 promastigotes assessed as appearance of endoplasmic profiles surrounding cellular structures and cytosolic vacuolization at 12 uM incubated for 24 hrs by transmission electron microscopy; type: functional, organism-based
Method in brief: as §5

Leishmania amazonensis [19] = assay: Induction of ultrastructural alterations in Leishmania amazonensis MHOM/BR/75/LTB0016 promastigotes assessed as washed-out appearance of mitochondria matrix and loss of cristae at 96 uM incubated for 24 hrs by transmission electron microscopy; type: functional, organism-based
Method in brief: as §5

Leishmania amazonensis [20] = assay: Induction of membrane potential depolarization in Leishmania amazonensis MHOM/BR/75/LTB0016 promastigotes assessed as reduction in mitochondrial membrane potential incubated for 24 hrs by JC1 dye based fluorescence assay; type: functional, organism-based
Method in brief: (§6)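 Promastigotes (5 × 10^6 cells/mL) were treated for 24 h with compound (3−96 μM) or 0.2% DMSO, then resuspended in HBSS at 1 × 10^7 cells/mL. They were stained with JC-1 (10 μg/mL, 10 min, 26 °C) and washed twice. Emission was read at 590 and 530 nm (excitation 480 nm), and the 590/530 ratio gives relative ΔΨm. FCCP 20 μM for 20 min served as positive control. Mean ± SE of three experiments.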

Leishmania amazonensis [21] = assay: Induction of membrane potential depolarization in Leishmania amazonensis MHOM/BR/75/LTB0016 promastigotes assessed as reduction in mitochondrial membrane potential at 96 uM incubated for 24 hrs by JC1 dye based fluorescence assay; type: functional; conditions: MHOM/BR/75/LTB0016, 24 h
Method in brief: as §6

Leishmania amazonensis [22] = assay: Induction of ultrastructural alterations in Leishmania amazonensis MHOM/BR/75/LTB0016 promastigotes assessed as cytoplasmic vacuolization at 12 uM incubated for 24 hrs by transmission electron microscopy
Leishmania amazonensis [23] = assay: Induction of ultrastructural alterations in Leishmania amazonensis MHOM/BR/75/LTB0016 promastigotes assessed as rupture of trans-Golgi network at 24 uM incubated for 24 hrs by transmission electron microscopy

O=C(O[C@@H]1Cc2c(O)cc(O)cc2O[C@@H]1c1cc(O)c(O)c(O)c1)c1cc(O)c(O)c(O)c1 [EPIGALOCATECHIN GALLATE]
fold change (FC) (Leishmania braziliensis): 2.9

N#CC(C#N)=NNc1ccc(OC(F)(F)F)cc1
inhibition at 20 µM (Leishmania amazonensis [1]): 79.8%

O=c1c(O)c(-c2ccc(O)c(O)c2)oc2cc(O)cc(O)c12 [QUERCETIN]
fold change (FC) (Leishmania amazonensis [2]): 4.4

O=c1cc(-c2ccc(O)cc2)oc2cc(O)cc(O)c12 [APIGENIN]
inhibition (Leishmania amazonensis [3]): Dose-dependent effect | IC50 (Leishmania amazonensis [3]; MHOM/BR/75/LTB0016, 24 h): 23.7 µM | inhibition at 96 µM (Leishmania amazonensis [4]): 75% | inhibition (Leishmania amazonensis [5]): Dose-dependent effect | IC50 (Leishmania amazonensis [6]): 31.4 µM | Activity (Leishmania amazonensis [7]): Dose-dependent effect | fold change (FC) (Leishmania amazonensis [8]): 2.9 | Activity (Leishmania amazonensis [9]): inactive | Activity (Leishmania amazonensis [10]): inactive | Activity (Leishmania amazonensis [11]): inactive | Activity (Leishmania amazonensis [12]): inactive | Activity (Leishmania amazonensis [13]): Active | Activity (Leishmania amazonensis [14]): Active | Activity (Leishmania amazonensis [15]): Active | Activity (Leishmania amazonensis [16]): Active | Activity (Leishmania amazonensis [17]): Active | Activity (Leishmania amazonensis [18]): Active | Activity (Leishmania amazonensis [19]): Active | Activity (Leishmania amazonensis [20]): Dose-dependent effect | inhibition at 96 µM (Leishmania amazonensis [21]): 78.3% | Activity (Leishmania amazonensis [22]): Active | Activity (Leishmania amazonensis [23]): Active
